Reference: ChEMBL document CHEMBL1156242, “Synthesis of a novel series of diphenolic chromone derivatives as inhibitors of NO production in LPS-activated RAW264.7 macrophages” (Bioorg Med Chem, 2010)
pIC50: −log10 of the molar value.

Tests used:
RAW264.7 [1] = test: Antiinflammatory activity in LPS-stimulated mouse RAW264.7 cells assessed as inhibition of nitric oxide production after 24 hrs by Griess reagent; assay type: functional, cell-based; conditions: RAW264.7, 24 h
RAW264.7 [2] = test: Cytotoxicity against LPS-stimulated mouse RAW264.7 cells after 24 hrs by MTT assay; assay type: cell-based; conditions: RAW264.7, 24 h
Summary of the method: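 RAW264.7 in 96-well plates left untreated or exposed to compounds at various concentrations for 24 h. MTT (5 mg/mL) added 4 h before end. Lysis buffer (10% SDS, 50% DMF, pH 7.2) applied 6 h, absorbance read at 570 nm.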

pIC50 (RAW264.7 [1])	Structure (SMILES)	pIC50 (RAW264.7 [2])
5.11	CCn1cc(-c2ccc(O)cc2)c(=O)c2c(O)cc(O)cc21 [AZAISOFLAVONE]	–
4.06	O=C(Oc1coc2cc(O)cc(O)c2c1=O)c1ccccc1	< 4.00
< 4.00	O=c1c(CO)coc2cc(O)cc(O)c12	< 4.00
4.33	COc1ccc(C(=O)Oc2coc3cc(O)cc(O)c3c2=O)cc1	< 4.00
4.22	CCCCC(=O)Oc1coc2cc(O)cc(O)c2c1=O	< 4.00
< 4.00	O=c1c(O)coc2cc(O)cc(O)c12	< 4.00
5.11	O=c1cc(-c2ccc(O)cc2)oc2cc(O)cc(O)c12 [APIGENIN]	–
4.77	Cc1ccccc1C(=O)Oc1coc2cc(O)cc(O)c2c1=O	< 4.00
4.22	CC(=O)Oc1coc2cc(O)cc(O)c2c1=O	< 4.00
4.59	O=c1c(-c2ccc(O)cc2)coc2cc(O)cc(O)c12 [GENISTEIN]	–
4.72	Cc1ccc(S(=O)(=O)Oc2coc3cc(O)cc(O)c3c2=O)cc1	< 4.00
4.21	CCCCCCCCC(=O)Oc1coc2cc(O)cc(O)c2c1=O	< 4.00
4.27	CS(=O)(=O)Oc1coc2cc(O)cc(O)c2c1=O	< 4.00

Structure (SMILES)	pIC50 (RAW264.7 [1])	pIC50 (RAW264.7 [2])
O=c1cc(-c2ccc(O)c(O)c2)oc2cc(O)cc(O)c12 [LUTEOLIN]	4.98	–
